Laboratory results reported in ChEMBL document CHEMBL4138045 (Medchemcomm, 2017).
The source made the active and inactive calls. The calls are words filed in the database; no cut-off is given here.

Legend:
[1] = molecular target: T1, Mu-type opioid receptor (Mus musculus, UniProt P42866); test: Displacement of [125I]BNtxA from mouse MOR expressed in CHO cell membranes after 90 mins by filter binding assay
Outline: (§1)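 Competition binding with [125I]BNtxA (0.1 nM) in membranes of CHO cells expressing mouse MOR, DOR or KOR. Protein 10-20 μg mL-1, 90 min incubation. Ki obtained by nonlinear regression. At least 3 assays, mean ± SEM.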

[2] = molecular target: T2, Kappa-type opioid receptor (Mus musculus, UniProt P33534); test: Displacement of [125I]BNtxA from mouse KOR expressed in CHO cell membranes after 90 mins by filter binding assay; outline: as §1
[3] = molecular target: Delta-type opioid receptor (Mus musculus, UniProt P32300); test: Displacement of [125I]BNtxA from mouse DOR expressed in CHO cell membranes after 90 mins by filter binding assay; outline: as §1
[4] = organism: Mus musculus; test: Selectivity ratio of Ki for mouse KOR to Ki for mouse MOR
[5] = organism: Mus musculus; test: Selectivity ratio of Ki for mouse DOR to Ki for mouse MOR
[6] = molecular target: T1, Mu-type opioid receptor; test: Agonist activity at mouse MOR expressed in CHO cell membranes assessed as induction of [35S]GTPgammaS binding after 90 mins by scintillation spectroscopy; assay type: functional
Outline: (§2)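 Agonist-stimulated [35S]GTPγS binding in membranes from opioid receptor-transfected cells. Membrane protein 50 µg mL-1, 90 min incubation. Potency taken as EC50. Three separate assays, each in triplicate, reported as mean ± SEM.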

[7] = molecular target: Mu-type opioid receptor (Mus musculus) (UniProt P42866); test: Agonist activity at mouse MOR expressed in CHO cell membranes assessed as induction of [35S]GTPgammaS binding after 90 mins by scintillation spectroscopy relative to DAMGO; assay type: functional
[8] = tested on: Mus musculus; test: Antinociceptive activity in CD1 mouse at 30 mg/kg, sc after 30 mins by radiant heat tail flick method relative to control; assay type: functional
Outline: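 CD1 mice (n = 10) dosed sc at 30 mg kg-1. Radiant heat tail-flick tested 30 min after injection. Values given as mean ± SEM percent antinociception.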

[9] = tested on: Mus musculus; test: Antinociceptive activity in CD1 mouse at 30 mg/kg, sc after >24 hrs by radiant heat tail flick method; assay type: functional, organism-based
Outline: (§3)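 Time course in CD1 mice (n = 10) after sc dosing at 30 mg kg-1, measured by radiant heat tail flick. Two independent determinations.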

[10] = tested on: Mus musculus; test: Antinociceptive activity in CD1 mouse at 7.5 ug, icv after >24 hrs by radiant heat tail flick method; assay type: functional, organism-based
Outline: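 Time course in CD1 mice (n = 10) after icv administration of 7.5 µg, measured by tail flick. Two independent determinations.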

[11] = tested on: Mus musculus; test: Antinociceptive activity in icv dosed CD1 mouse after 15 mins by radiant heat tail flick method; assay type: functional
Outline: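 Compounds given intracerebroventricularly to groups of mice (n = 5) as cumulative doses. Tail-flick tested 15 min later, at peak effect, to build the dose-response curve and ED50. Two independent determinations.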

[12] = tested on: Mus musculus; test: Antinociceptive activity in CD1 mouse at 30 mg/kg, sc after 30 mins in presence of MOR antagonist beta-FNA by radiant heat tail flick method; assay type: functional, organism-based
Outline: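 CD1 mice (n = 10) given compound at 30 mg kg-1 sc, with or without β-funaltrexamine (40 mg kg-1 sc) 24 h before agonist. Tail-flick tested 30 min after the agonist.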

[13] = molecular target: T2, Kappa-type opioid receptor; test: Agonist activity at mouse KOR expressed in CHO cell membranes assessed as induction of [35S]GTPgammaS binding after 90 mins by scintillation spectroscopy; assay type: functional; outline: as §2
[14] = molecular target: Kappa-type opioid receptor (Mus musculus) (UniProt P33534); test: Agonist activity at mouse KOR expressed in CHO cell membranes assessed as induction of [35S]GTPgammaS binding after 90 mins by scintillation spectroscopy relative to U50488H; assay type: functional
[15] = tested on: Mus musculus; test: Antinociceptive activity in CD1 mouse at 30 mg/kg, sc after 3 hrs by radiant heat tail flick method; assay type: functional, organism-based; outline: as §3

T2 sequence (P33534 whole entry): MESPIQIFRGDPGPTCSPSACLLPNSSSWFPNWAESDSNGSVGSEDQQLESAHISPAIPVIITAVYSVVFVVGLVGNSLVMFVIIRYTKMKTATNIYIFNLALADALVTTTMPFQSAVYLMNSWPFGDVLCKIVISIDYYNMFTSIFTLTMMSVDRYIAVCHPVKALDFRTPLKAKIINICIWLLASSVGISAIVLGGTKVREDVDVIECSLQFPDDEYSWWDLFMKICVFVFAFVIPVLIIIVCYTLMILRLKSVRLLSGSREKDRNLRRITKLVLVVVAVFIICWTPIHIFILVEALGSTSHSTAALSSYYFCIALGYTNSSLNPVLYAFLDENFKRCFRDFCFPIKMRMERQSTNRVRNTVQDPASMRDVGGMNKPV
Chain of Delta-type opioid receptor (P32300 whole entry): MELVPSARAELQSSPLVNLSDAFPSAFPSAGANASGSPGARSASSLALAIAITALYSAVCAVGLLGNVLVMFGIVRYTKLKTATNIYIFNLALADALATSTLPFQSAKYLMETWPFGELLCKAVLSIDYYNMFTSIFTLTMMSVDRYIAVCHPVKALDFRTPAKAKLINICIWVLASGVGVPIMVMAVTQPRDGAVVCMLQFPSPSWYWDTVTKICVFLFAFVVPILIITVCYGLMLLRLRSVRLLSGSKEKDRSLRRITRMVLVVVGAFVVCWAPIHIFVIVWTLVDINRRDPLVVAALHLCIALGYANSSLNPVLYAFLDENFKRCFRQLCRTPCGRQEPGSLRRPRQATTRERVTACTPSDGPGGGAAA
Chain of Mu-type opioid receptor (Mus musculus) (P42866 whole entry): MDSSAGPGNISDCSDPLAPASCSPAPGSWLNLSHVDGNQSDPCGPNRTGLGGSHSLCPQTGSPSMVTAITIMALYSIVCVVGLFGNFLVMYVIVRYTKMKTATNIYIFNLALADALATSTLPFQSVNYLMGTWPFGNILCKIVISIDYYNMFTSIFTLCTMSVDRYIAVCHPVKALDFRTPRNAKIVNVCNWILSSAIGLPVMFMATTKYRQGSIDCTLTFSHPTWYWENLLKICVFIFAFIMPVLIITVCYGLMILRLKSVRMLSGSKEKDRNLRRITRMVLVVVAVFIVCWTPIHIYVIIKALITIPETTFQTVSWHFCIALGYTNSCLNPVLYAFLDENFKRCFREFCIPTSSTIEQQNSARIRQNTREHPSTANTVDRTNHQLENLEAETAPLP
T1 sequence (P42866 whole entry): as above
Chain of Kappa-type opioid receptor (Mus musculus) (P33534 whole entry): as the sequence (P33534 whole entry) above

COc1ccc2c3c1O[C@H]1[C@@H](NC(=O)c4ccncc4)C=C[C@H]4[C@@H](C2)N(C)CC[C@@]341
Ki [1]: 40.6 nM
Ki [2]: > 100 nM
Ki [3]: 424 nM
Ratio Ki [4]: > 2.5
Ratio Ki [5]: 10.4

CN1CC[C@]23c4c5ccc(O)c4O[C@H]2[C@@H](NC(=O)c2ccncc2)CC[C@H]3[C@H]1C5
Ki [1]: 3.73 nM
Ki [2]: > 100 nM
Ki [3]: 198 nM
Ratio Ki [4]: > 26.8
Ratio Ki [5]: 53.2
EC50 [6]: 8.16 nM
Emax [7]: 115%
MPE [8]: 78%
Activity [9]: Active
Activity [10]: Active
ED50 [11]: 0.7 µg
Activity [12]: inactive

CN1CC[C@]23c4c5ccc(O)c4O[C@H]2[C@@H](NC(=O)c2ccncc2)C=C[C@H]3[C@H]1C5
Ki [1]: 2 nM
Ki [2]: 77.9 nM
Ki [3]: 65 nM
Ratio Ki [4]: 39
Ratio Ki [5]: 32.5
EC50 [6]: 4.62 nM
Emax [7]: 114%
MPE [8]: 38%
ED50 [11]: 2 µg

CN1CC[C@]23c4c5ccc(O)c4O[C@H]2[C@@H](NC(=O)c2cccnc2)CC[C@@]3(O)[C@H]1C5
Ki [1]: 6.91 nM
Ki [2]: > 100 nM
Ki [3]: 104 nM
Ratio Ki [4]: > 14.5
Ratio Ki [5]: 15
EC50 [6]: 25.7 nM
Emax [7]: 121%

CN1CC[C@]23c4c5ccc(O)c4O[C@H]2[C@@H](NC(=O)c2cccnc2)CC[C@H]3[C@H]1C5
Ki [1]: 3.29 nM
Ki [2]: 119 nM
Ki [3]: 130 nM
Ratio Ki [4]: 36.2
Ratio Ki [5]: 39.6
EC50 [6]: 7.98 nM
Emax [7]: 117%
MPE [8]: 83%
Activity [9]: Active
Activity [10]: Active
ED50 [11]: 1.8 µg
Activity [12]: inactive

CN1CC[C@]23c4c5ccc(O)c4O[C@H]2[C@@H](NC(=O)c2cccnc2)C=C[C@H]3[C@H]1C5
Ki [1]: 1.25 nM
Ki [2]: 19 nM
Ki [3]: 34.4 nM
Ratio Ki [4]: 15.2
Ratio Ki [5]: 27.5
EC50 [6]: 2.83 nM
Emax [7]: 114%
EC50 [13]: 58.8 nM
Emax [14]: 87.9%
MPE [8]: 35%
ED50 [11]: 0.51 µg

CN1CC[C@]23c4c5ccc(O)c4O[C@H]2[C@@H](O)C=C[C@H]3[C@H]1C5 [MORPHINE]
Activity [15]: Active
ED50 [11]: 0.53 µg

CN1CC[C@]23c4c5ccc(O)c4O[C@H]2[C@H](NC(=O)/C=C/c2ccccc2)C=C[C@H]3[C@H]1C5
Emax [7]: 95.3%
Emax [14]: 106%

CN1CC[C@]23c4c5ccc(O)c4O[C@H]2[C@@H](NC(=O)c2ccncc2)CC[C@@]3(O)[C@H]1C5
Ki [1]: 7.02 nM
Ki [2]: > 100 nM
Ki [3]: 173 nM
Ratio Ki [4]: > 14.2
Ratio Ki [5]: 24.7
EC50 [6]: 26.4 nM
Emax [7]: 115%
